# In publication PMC9287213 (Clinical Pharmacokinetics, 2022):
# Where two headings read alike, the source gives them in different places.
# Assays:
# [1] = tested on: renal or hepatic transporters; details: ref data on file, Eli Lilly and Company; cited from earlier work
# [2] = tested on: cytochrome P450 enzymes, sulfation, or glucuronidation enzymes; details: background statement, no reference given; cited from earlier work
# [3] = cited from earlier work
# albumin = details: in humans; background statement, no reference given; cited from earlier work
# [4] = in humans; background statement, no reference given; cited from earlier work
# [5] = format: in vivo, human
# Procedure, shortened: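 Open-label parallel single-dose study; participants grouped by baseline Child-Pugh A, B, C or normal hepatic function. One subcutaneous 5-mg injection. Plasma sampled pre-dose and 8, 12, 24, 48, 72, 96, 168, 336 h post-dose; analyte immunoprecipitated, quantified by high-resolution LC/MS, positive HESI, range 2.00–500.00 ng/mL. Noncompartmental parameters from actual sampling times; geometric mean (geometric CV%); tmax analysed nonparametrically.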
# [6] = hepatic impairment studies; cited from earlier work
Compound,substrate for renal or hepatic transporters commonly involved in drug disposition [1],"metabolism via pathways involving cytochrome P450 enzymes, sulfation, or glucuronidation enzymes [2]","decrease in liver fat content compared with insulin degludec ([3]; SURPASS-3 sub-study, 52 weeks)","non-alcoholic steatohepatitis-related biomarkers ([3]; post-hoc analysis of the phase II study, 26 weeks of treatment)",bound to albumin (albumin) [%],half-life [4],"CL/F ([5]; human, plasma, sc, 5 mg) [mL/min]","Tmax ([5]; human, plasma, sc, 5 mg) [h]","Vd/F ([5]; human, plasma, sc, 5 mg) [L]","half-life ([5]; human, plasma, sc, 5 mg) [days]","CL/F ([5]; human, plasma, sc, 5 mg, CL/F (apparent total body clearance), single 5-mg subcutaneous dose, normal hepatic function, n = 13, geometric mean (geometric CV%), noncompartmental) [mL/min]","VSS/F (apparent volume of distribution at steady state) ([5]; single 5-mg subcutaneous dose, normal hepatic function, n = 13, geometric mean (geometric CV%), noncompartmental)","T1/2 (half-life associated with the terminal rate constant) ([5]; single 5-mg subcutaneous dose, normal hepatic function, n = 13, geometric mean (range), noncompartmental)",impact of the severity of hepatic disease status on pharmacokinetics [6]
CC[C@H](C)[C@H](NC(=O)[C@H](CC(C)C)NC(=O)[C@H](Cc1c[nH]c2ccccc12)NC(=O)[C@H](CCC(N)=O)NC(=O)[C@@H](NC(=O)[C@H](Cc1ccccc1)NC(=O)[C@H](C)NC(=O)[C@H](CCCCNC(=O)COCCOCCNC(=O)COCCOCCNC(=O)CC[C@H](NC(=O)CCCCCCCCCCCCCCCCCCC(=O)O)C(=O)O)NC(=O)[C@H](CCC(N)=O)NC(=O)[C@H](C)NC(=O)[C@@H](NC(=O)[C@H](CCCCN)NC(=O)[C@H](CC(=O)O)NC(=O)[C@H](CC(C)C)NC(=O)C(C)(C)NC(=O)[C@@H](NC(=O)[C@H](CO)NC(=O)[C@H](Cc1ccc(O)cc1)NC(=O)[C@H](CC(=O)O)NC(=O)[C@H](CO)NC(=O)[C@@H](NC(=O)[C@H](Cc1ccccc1)NC(=O)[C@@H](NC(=O)CNC(=O)[C@H](CCC(=O)O)NC(=O)C(C)(C)NC(=O)[C@@H](N)Cc1ccc(O)cc1)[C@@H](C)O)[C@@H](C)O)[C@@H](C)CC)[C@@H](C)CC)C(C)C)C(=O)N[C@@H](C)C(=O)NCC(=O)NCC(=O)N1CCC[C@H]1C(=O)N[C@@H](CO)C(=O)N[C@@H](CO)C(=O)NCC(=O)N[C@@H](C)C(=O)N1CCC[C@H]1C(=O)N1CCC[C@H]1C(=O)N1CCC[C@H]1C(=O)N[C@@H](CO)C(N)=O [Tirzepatide],not a substrate,not metabolized,significantly greater decrease,improvement,99.06,approximately 5 days,0.822,24,10.6,5.46,0.988,10.7 (20) L,124 (101–158) h,–
dulaglutide,–,–,–,–,–,–,–,–,–,–,–,–,–,does not impact
semaglutide,–,–,–,–,–,–,–,–,–,–,–,–,–,does not impact
